Reference: ChEMBL document CHEMBL1955860, “Design, synthesis, and biological evaluation of 4-arylmethyl-1-phenylpyrazole and 4-aryloxy-1-phenylpyrazole derivatives as novel androgen receptor antagonists” (Bioorg Med Chem, 2012)

Columns and labels:
[1] = Anticancer activity against human LNCaP-hr cells assessed as prostate specific antigen level at 10 uM after 3 days by enzyme immunoassay relative to control; format: functional
Summary of the method: (§1)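 LNCaP-hr cells (CRPC model, T877A AR) seeded at 40,000 cells/well in phenol red-free RPMI1640 with 10% DCC-FBS; compounds at 1–10 µM added next day; secreted PSA measured and expressed as % of control; n = 3.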

[2] = Anticancer activity against human LNCaP-hr cells assessed as prostate specific antigen level at 1 uM after 3 days by enzyme immunoassay relative to control; format: functional; summary of the method: as §1
Mus musculus [3] = assay: Toxicity in athymic nude BALB/c mouse xenografted with human LNCaP-hr cells assessed as body weight loss at 20 mg/kg, po bid after 28 days; format: organism-based; parameters: dose 20 mg/kg, route oral; conditions: in vivo
Summary of the method: (§2)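 Castrated mice bearing s.c. LNCaP-hr xenografts (n = 6/group), dosed orally twice daily for 28 days in 0.5% methylcellulose vehicle; body weight tracked over the treatment period versus castration + vehicle controls.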

[4] = Anticancer activity against human LNCaP-hr cells xenografted in BALB/c athymic nude mouse assessed as change in tumor volume at 20 mg/kg, po bid after 28 days relative to control; format: functional
Summary of the method: (§3)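 Mice castrated, then given LNCaP-hr cells (5 × 10⁷ cells/mL in PBS/Matrigel 1:1) s.c. in flank the same day; grouped at ~100–300 mm³ tumor volume (n = 6/group); from next day, oral dosing in 0.5% methylcellulose vehicle, bid or qd, 28 days. T/C% = tumor volume increase in treated/vehicle group × 100; serum/plasma PSA at end by ELISA.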

Mus musculus [5] = assay: Toxicity in athymic nude BALB/c mouse xenografted with human LNCaP-hr cells assessed as body weight loss at 50 mg/kg, po bid after 28 days; format: organism-based; parameters: dose 50 mg/kg, route oral; conditions: in vivo; summary of the method: as §2
[6] = Anticancer activity against human LNCaP-hr cells xenografted in BALB/c athymic nude mouse assessed as prostate specific antigen level in plasma at 20 mg/kg, po bid after 28 days relative to control; format: functional; summary of the method: as §3
[7] = Anticancer activity against human LNCaP-hr cells xenografted in BALB/c athymic nude mouse assessed as prostate specific antigen level in plasma at 40 mg/kg, po bid after 28 days relative to control; format: functional; summary of the method: as §3
[8] = Anticancer activity against human LNCaP-hr cells xenografted in BALB/c athymic nude mouse assessed as change in tumor volume at 40 mg/kg, po bid after 28 days relative to control; format: functional; summary of the method: as §3
Mus musculus [9] = assay: Toxicity in athymic nude BALB/c mouse xenografted with human LNCaP-hr cells assessed as body weight loss at 40 mg/kg, po bid after 28 days; format: organism-based; parameters: dose 40 mg/kg, route oral; conditions: in vivo; summary of the method: as §2
[10] = Anticancer activity against human LNCaP-hr cells xenografted in BALB/c athymic nude mouse assessed as prostate specific antigen level in plasma at 50 mg/kg, po bid after 28 days relative to control; format: functional; summary of the method: as §3
[11] = Anticancer activity against human LNCaP-hr cells xenografted in BALB/c athymic nude mouse assessed as change in tumor volume at 50 mg/kg, po bid after 28 days relative to control; format: functional; summary of the method: as §3
[12] = Anticancer activity against human LNCaP-hr cells xenografted in BALB/c athymic nude mouse assessed as prostate specific antigen level in plasma at 100 mg/kg, po qd after 28 days relative to control; format: functional; summary of the method: as §3
[13] = Anticancer activity against human LNCaP-hr cells xenografted in BALB/c athymic nude mouse assessed as change in tumor volume at 100 mg/kg, po qd after 28 days relative to control; format: functional; summary of the method: as §3

Row | Structure (SMILES) | Activity [1] [%] | Activity [2] [%] | also measured
1 | Cc1nn(-c2ccc(C#N)c(Cl)c2)c(C)c1Cc1ccc(C(=O)NC(C)(C)C)cc1 | 57 | 33 | –
2 | Cc1nn(-c2ccc(C#N)c(Cl)c2)c(C)c1Cc1ccc(C(=O)NCC(C)(C)O)cc1 | 31 | 27 | Activity (Mus musculus [3]): Non-toxic; T/C [4]: 15%; Activity (Mus musculus [5]): Non-toxic; T/C [6]: 88%; T/C [7]: 23%; T/C [8]: 3%; Activity (Mus musculus [9]): Non-toxic
3 | Cc1nn(-c2ccc(C#N)c(Cl)c2)c(C)c1Cc1ccc(C(=O)N2CCOCC2)cc1 | – | 35 | –
4 | Cc1nn(-c2ccc(C#N)c(Cl)c2)c(C)c1Oc1ccc(C(=O)NCC(C)(C)O)cc1 | >100 | 33 | –
5 | Cc1nn(-c2ccc(C#N)c(Cl)c2)c(C)c1Cc1cccc(C(N)=O)c1 | 35 | 21 | –
6 | Cc1nn(-c2ccc(C#N)c(Cl)c2)c(C)c1Cc1ccc(C(N)=O)cc1 | – | 76 | –
7 | Cc1nn(-c2ccc(C#N)c(Cl)c2)c(C)c1Cc1ccc(C(=O)N(C)C)cc1 | – | 21 | –
8 | Cc1nn(-c2ccc(C#N)c(Cl)c2)c(C)c1Cc1ccc(C(=O)NCCO)cc1 | – | 33 | –
9 | Cc1nn(-c2ccc(C#N)c(Cl)c2)c(C)c1Oc1ccc(C(=O)N2CCOCC2)cc1 | 22 | 22 | –
10 | CC(=O)Nc1ccc(Oc2c(C)nn(-c3ccc(C#N)c(Cl)c3)c2C)nc1 | 14 | 8 | –
11 | Cc1nn(-c2ccc(C#N)c(Cl)c2)c(C)c1Oc1ccc(NC(=O)C(C)(C)C)cn1 | 5 | 8 | T/C [10]: 17%; T/C [11]: 2%
12 | CC(=O)Nc1ccc(Oc2c(C)nn(-c3ccc(C#N)c(Cl)c3)c2C)cn1 | 39 | 11 | –
13 | CC(O)(CS(=O)(=O)c1ccc(F)cc1)C(=O)Nc1ccc(C#N)c(C(F)(F)F)c1 (configuration not stated) [BICALUTAMIDE] | >100 | – | T/C [12]: 142%; T/C [13]: 37%
